Source: PubChem
Hits are enriched below; roughly 1.6% of the tested compounds scored in any of these assays.
LEDGF integ inh: blockers of LEDGF/p75-dependent integrase strand transfer – biochemical, TR-FRET, high throughput, primary screen; HIV-1 integrase (with human LEDGF/p75); TR-FRET IN-LEDGF/p75 DNA integration, Eu/Cy5; inhibition, % at 3.7 µM; 370,000 compounds, 0.64% hits; AID 743269, 2014;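 active = inhibition above the screen-wide mean plus 3 SD, cut at about 13% in these data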;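 also: signal is the Cy5 over europium emission ratio at 671 and 618 nm; 0% = plate median of compound wells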
UHRF1 binding: UHRF1 methylated DNA binding inhibitors, primary screen, counter-screen for MBD2 inhibitor project, biochemical, TR-FRET, human UHRF1, single concentration; E3 ubiquitin-protein ligase UHRF1 (Homo sapiens), Q96T88; UHRF1 binding to methylated oligo; inhibition, % at 4.4 µM; 370,000 compounds, 0.75% hits; AID 687016, 2013; in the data active = inhibition above about 21%;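 also: UHRF1 SRA domain binding a hemimethylated CpG hairpin DNA probe; 0% = median of test compound wells and 100% = reference inhibitor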
TDP2 absorb: human TDP2 enzyme inhibitors, primary screen, biochemical, epi absorbance, recombinant enzyme | AID 720702, 2013 | inhibition, % at 12.8 µM | T5PNP hydrolysis, p-nitrophenol absorbance 415 nm | 370,000 compounds, 0.34% hits;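 active = inhibition above the mean of all tested compounds plus 3 SD, set per campaign, cut at about 25% in these data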;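 also: 0% = DMSO with enzyme and 100% = buffer with substrate but no TDP2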
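System – recombinant human TDP2 · Quantity – TDP2 enzyme at 120 nM final · Doses – single concentration, 12.8 µM nominal, with 1% DMSO · Incubation – 2 h at 37 °C · Measured by – epi absorbance of p-nitrophenol freed from T5PNP by hydrolysis · Read-out – % inhibition relative to enzyme-containing and enzyme-free wells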
MBD2 inh: inhibitors of MBD2 binding to methylated DNA, primary screen, biochemical, TR-FRET, DNA-binding domain, human | MBD2 binding to methylated oligonucleotide | inhibition, % at 4.4 µM | 370,000 compounds, 0.31% hits; in the data active = inhibition above about 13%
Target sequence (Q9UBB5 whole entry, looked up, the tested form may be a part): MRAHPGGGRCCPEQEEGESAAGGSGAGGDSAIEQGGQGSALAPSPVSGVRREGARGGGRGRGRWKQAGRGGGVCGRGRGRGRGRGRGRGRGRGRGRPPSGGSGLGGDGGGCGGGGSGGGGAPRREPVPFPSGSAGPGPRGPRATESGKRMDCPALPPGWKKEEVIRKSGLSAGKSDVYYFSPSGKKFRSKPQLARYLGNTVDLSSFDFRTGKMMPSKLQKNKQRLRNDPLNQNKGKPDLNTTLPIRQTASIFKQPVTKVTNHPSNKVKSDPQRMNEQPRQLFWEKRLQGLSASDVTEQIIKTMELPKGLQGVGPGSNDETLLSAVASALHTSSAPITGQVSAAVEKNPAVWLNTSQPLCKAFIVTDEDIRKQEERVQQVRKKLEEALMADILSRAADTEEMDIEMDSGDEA
TDP2 inh conf: human TDP2 enzyme inhibitors, retest, confirmation, biochemical, epi absorbance, recombinant enzyme | shares compounds with TDP2 absorb | inhibition, % at 12.8 µM | absorbance read-out | AID 743263, 2014 | 1,100 compounds, 22% hits; in the data active = inhibition above about 25%;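 also: 0% = vehicle with enzyme and 100% = no enzyme buffer only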
IN multimer up: HIV-1 IN multimer formation enhancers, counter-screen for LEDGF/p75 integration inhibitor project, biochemical, TR-FRET. shares compounds with LEDGF integ inh. TR-FRET HIV-1 integrase multimerization. activation, % at 7.7 µM. 2,000 compounds, 17% hits; in the data active = activation above about 8.9%
TRFRET interf: TR-FRET optical interference artefacts, confirmation, artefact control for LEDGF/p75-dependent integration inhibitor project, biochemical, HIV-1 IN multimerization | TR-FRET optical interference counterscreen | shares compounds with LEDGF integ inh | AID 1053135, 2014 | 2,000 tested, under 10 active | inhibition, % at 7.7 µM;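 active = inhibition above the mean over all tested compounds plus 3 SD, which no compound reached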;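 also: 0% = integrase with antibodies and DMSO and 100% = antibodies without integrase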
IN-LEDGF confirm: inhibitors of HIV-1 IN-LEDGF/p75 DNA integration, confirmation, biochemical, TR-FRET | 2,000 compounds, 36% hits | TR-FRET LEDGF/p75-dependent HIV-1 integration | inhibition, % at 3.7 µM | shares compounds with LEDGF integ inh; in the data active = inhibition above about 14%
* = called active by the depositor; ! = a repeat was not active.

`CC1CC(C)CN(C(=O)c2cc3ccccc3o2)C1` (stereo not drawn) gave LEDGF integ inh 0.9, UHRF1 binding -0.1, TDP2 absorb 4.5 and MBD2 inh 3.8.
CC(C)C[C@H]1COc2cccc(F)c2S(=O)(=O)N1Cc1cn(Cc2ccco2)nn1 was read as LEDGF integ inh -3.2, UHRF1 binding -1.9, TDP2 absorb 7.2 and MBD2 inh -0.3.
CCN(CC)CCCNc1ccc2ncn3c4ccc(O)cc4c(=O)c1c23 was read as LEDGF integ inh 36.5*, UHRF1 binding -207.7, TDP2 absorb 86.5*, MBD2 inh -21.1, TDP2 inh conf 28.1*, IN multimer up 20.0*, TRFRET interf -71.3 and IN-LEDGF confirm 13.6*.
Screening C[n+]1cccc2cccc([O-])c21 returned LEDGF integ inh 15.1*, UHRF1 binding 10.2, TDP2 absorb 27.4*, MBD2 inh 1.6, TDP2 inh conf 28.4*, IN multimer up 8.4, TRFRET interf -29.4 and IN-LEDGF confirm 53.6*.
For Cc1ccc(-c2nnc(SCC(=O)Nc3ccc4c(c3)OCCO4)n2-c2ccc(C)cc2)cc1 the results were LEDGF integ inh 4.5, UHRF1 binding 5.4, TDP2 absorb -3.7 and MBD2 inh -2.0.
`Cc1ccc(S(=O)(=O)NC2=C(N3CCN(c4ccccc4F)CC3)C(=O)c3ccccc3C2=O)cc1` gave LEDGF integ inh 15.2*!, UHRF1 binding 0.1, TDP2 absorb 25.2*!, MBD2 inh -5.2, TDP2 inh conf 1.4, IN multimer up -0.5, TRFRET interf 2.4 and IN-LEDGF confirm 2.2.
CN(C(=S)Nc1cccnc1)c1ccc(O)cc1 was read as LEDGF integ inh 29.2*, UHRF1 binding 14.0, TDP2 absorb 29.5*, MBD2 inh 4.4, TDP2 inh conf 9.7, IN multimer up 0.8, TRFRET interf -2.9 and IN-LEDGF confirm 7.1.
Screening COc1ccccc1Nc1cc2cc(Br)ccc2c(=O)[nH]1 returned LEDGF integ inh 21.4*, UHRF1 binding 18.5, TDP2 absorb 63.2*, MBD2 inh -3.6, TDP2 inh conf 57.0*, IN multimer up 6.5, TRFRET interf -22.8 and IN-LEDGF confirm 73.3*.
For CC(/C=C/c1ccc(C)o1)=C\C(=O)O the results were LEDGF integ inh 5.0, UHRF1 binding 0.3, TDP2 absorb 0.0 and MBD2 inh -1.5.
N#CC1=C(N)C(C#N)(C#N)[C@H](c2ccoc2)[C@H]2CN(Cc3ccccc3)CC=C12 was read as LEDGF integ inh 19.2*, UHRF1 binding -0.5, TDP2 absorb 40.2*, MBD2 inh -7.9, TDP2 inh conf -2.0, IN multimer up 1.8, TRFRET interf -6.6 and IN-LEDGF confirm 2.6.
`CCC(C)N(C(=O)c1ccc(CNC(=O)c2cccc(Br)c2)cc1)C(C)CC` (stereo not drawn) gave LEDGF integ inh -1.3, UHRF1 binding 1.8, TDP2 absorb -0.3 and MBD2 inh 5.2.
`COc1cccc(NC(=O)C2CCCN2C(=O)Nc2ccccc2)c1` (stereo not drawn) gave LEDGF integ inh -0.2, UHRF1 binding -2.0, TDP2 absorb 2.3 and MBD2 inh -0.1.
`O=C1C=C(N2CCCCC2)c2ccccc2C1=O` gave LEDGF integ inh 28.9*, UHRF1 binding -1.4, TDP2 absorb 69.8*, MBD2 inh -19.7, TDP2 inh conf 85.1*, IN multimer up 6.2, TRFRET interf -21.8 and IN-LEDGF confirm 67.2*.
Screening O=S1(=O)c2ccc(N3CC[C@@H](O)C3)cc2OCCCN1C1CC1 returned LEDGF integ inh 0.5, UHRF1 binding 5.1, TDP2 absorb -2.9 and MBD2 inh 2.2.
Screening COc1ccc(OC)c(Nc2cc3ccccc3c(=O)[nH]2)c1 returned LEDGF integ inh 17.2*, UHRF1 binding 1.0, TDP2 absorb 67.7*, MBD2 inh -5.3, TDP2 inh conf 60.7*, IN multimer up 5.5, TRFRET interf -19.6 and IN-LEDGF confirm 64.6*.
`CCCCOc1ccc(C(=O)Nc2ccc(N3CCN(C(C)=O)CC3)cc2)cc1` gave LEDGF integ inh -5.9, UHRF1 binding 10.3, TDP2 absorb -3.4 and MBD2 inh 5.4.
Screening COc1ccc(S[C@]2(C(=O)N3CCN(c4ncccn4)CC3)CC(=O)N(c3ccc(OC)cc3)[C@@H]2c2ccc(OC)cc2)cc1 returned LEDGF integ inh -0.6, UHRF1 binding 0.3, TDP2 absorb -1.3 and MBD2 inh -0.8.
`CC(=O)c1cccc(-c2ccc3c(=O)[nH]c(Nc4ccccc4)cc3c2)c1` gave LEDGF integ inh 21.2*, UHRF1 binding 2.1, TDP2 absorb 56.9*, MBD2 inh 0.9, TDP2 inh conf 52.3*, IN multimer up 4.0, TRFRET interf -14.4 and IN-LEDGF confirm 71.1*.
CCOc1ccc2nc(NC(=S)N(C)C)sc2c1 was read as LEDGF integ inh 13.9*, UHRF1 binding -2.3, TDP2 absorb 26.2*, MBD2 inh -0.4, TDP2 inh conf 17.2, IN multimer up 2.3, TRFRET interf -8.6 and IN-LEDGF confirm 9.5.
For CCOC(=O)N1CCN(C(=O)C[C@H]2C[C@@]3(C(=O)OC)C(=C[C@H](C4CCCC4)O[C@@H]3C)N(CCc3ccc(OC)c(OC)c3)C2=O)CC1 the results were LEDGF integ inh -6.1, UHRF1 binding 0.5, TDP2 absorb 9.1 and MBD2 inh 2.0.
[O-][n+]1cccc2cccc(O)c21 was read as LEDGF integ inh -4.0, UHRF1 binding 2.0, TDP2 absorb 4.7 and MBD2 inh -5.2.
Screening Cc1onc(-c2c(F)cccc2Cl)c1C(=O)N1CCN(c2ncccn2)CC1 returned LEDGF integ inh 2.5, UHRF1 binding 2.6, TDP2 absorb 1.6 and MBD2 inh 2.2.
